Source: ChEMBL document CHEMBL5032497, “Rational Alteration of Pharmacokinetics of Chiral Fluorinated and Deuterated Derivatives of Emixustat for Retinal Therapy” (J Med Chem, 2021)

Legend:
[1] = target: Retinoid isomerohydrolase (Bos taurus, UniProt Q28175); assay: Inhibition of RPE65 in bovine retinal pigment epithelium microsomes assessed as decrease of 11-cis-retinol using trans-retinol measured after 1 hr by normal phase HPLC analysis; parameters: species or system Retina, Microsome
[2] = Drug distribution in wild type BL/6J mouse eyes measured at 380 nM, IP administered single dose per eye after 7 days by LC-MS/MS electrospray ionization fragmentation spectra method; assay type: ADME, tissue-based; conditions: in vivo, 168 h, 0.38 µM, time 7 day
Outline: (§1)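 Eight-week-old BL/6J mice got one i.p. dose of 380 nmol in 50 μL DMSO and were sacrificed at 3 h, 1 day or 7 days. Both eyes were homogenized in acetonitrile, and the extract was dried and reconstituted in 50% methanol/water. Analysis was by C18 LC-MS/MS with ESI and a formic acid/acetonitrile gradient. The transition monitored was water loss (−18 Da), or −47 Da for one analog.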

[3] = Drug distribution in wild type BL/6J mouse eyes measured at 380 nM, IP administered single dose per eye after 3 hrs by LC-MS/MS electrospray ionization fragmentation spectra method; assay type: ADME, tissue-based; conditions: in vivo, 0.38 µM
Outline: as §1, with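 “gradient.” for “gradient. The transition monitored was water loss (−18 Da), or −47 Da for one analog.”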

Retinoid isomerohydrolase, sequence (Q28175 whole entry, the tested form may be a part): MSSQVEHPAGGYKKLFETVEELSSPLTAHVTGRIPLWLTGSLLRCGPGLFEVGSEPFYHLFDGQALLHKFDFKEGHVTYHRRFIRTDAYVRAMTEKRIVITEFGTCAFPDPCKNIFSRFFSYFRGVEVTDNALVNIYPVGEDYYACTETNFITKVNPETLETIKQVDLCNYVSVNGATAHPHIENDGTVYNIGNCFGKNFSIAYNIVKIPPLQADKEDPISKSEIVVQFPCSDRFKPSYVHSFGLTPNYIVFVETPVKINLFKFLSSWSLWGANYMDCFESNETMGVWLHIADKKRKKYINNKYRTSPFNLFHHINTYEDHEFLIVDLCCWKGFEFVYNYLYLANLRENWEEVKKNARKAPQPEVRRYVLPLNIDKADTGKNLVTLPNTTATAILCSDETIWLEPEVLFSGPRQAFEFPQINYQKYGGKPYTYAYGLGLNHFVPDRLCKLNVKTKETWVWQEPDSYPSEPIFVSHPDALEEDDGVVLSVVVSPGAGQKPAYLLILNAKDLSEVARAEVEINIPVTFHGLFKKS

IC50 [1] | Drug uptake [2] | Drug uptake [3] | SMILES
287 nM | – | – | CCCC(CCC)COc1cccc(C(O)CCN)c1F (racemic)
– | 21 pmol | 176 pmol | NCCC(O)c1cccc(OCC2CCC(F)(F)CC2)c1 (centres undefined)
– | – | Not Active | NCCC(O)c1ccc(F)c(OCC2CCCCC2)c1 (centres undefined)
295 nM | – | – | CCCC(CCC)COc1cc(F)cc(C(O)CCN)c1 (racemic; 25)
157 nM | – | – | CCCC(CCC)COc1ccc(F)c(C(O)CCN)c1 (racemic; 27)
184 nM | – | – | CCCC(CCC)COc1cc(F)cc(C(O)CCN)c1 (racemic; 26)
– | – | Not Active | CCCC(CCC)COc1cc([C@H](O)CCN)ccc1F
132 nM | – | – | CCCC(CCC)COc1ccc(F)c(C(O)CCN)c1 (racemic; 28)
